Converted amounts (≈) assume the structure as drawn. The source made the active and inactive calls. No cut-off for these calls is given here.
Columns and labels:
[1] = Brain to plasma permeability coefficient, Kp in cynomolgus monkey at 0.2 mg/kg, iv and measured upto 1 hrs by LC-MS/MS analysis; assay type: ADME, organism-based, Macaca fascicularis
Summary of the method: (§1)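 Total brain to total plasma partition coefficient (Kp) measured in mouse, SD rat and cynomolgus monkey. The unbound ratio (Kp,uu) was corrected with brain homogenate binding. Values are means of two to three animals.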

[2] = Unbound brain-to-plasma concentration ratio in CD-1 mouse at 1 mg/kg,iv and measured upto 24 hrs by LC-MS/MS analysis; assay type: ADME, organism-based; conditions: read-out: K(p,uu,brain)
[3] = target: Metabotropic glutamate receptor 1 (Rattus norvegicus, UniProt P23385); experiment: Positive allosteric modulator activity at rat mGlu1 in human HEK cells assessed assessed as increase in calcium flux preincubated for 2.5 mins followed by gluatamate addition by Fluo-4 AM dye based calcium mobilization assay; assay type: cell-based
[4] = AUC (0 to infinity) in Cynomolgus monkey at 3 mg/kg, po and measured upto 24 hrs by LC-MS/MS analysis; assay type: ADME, organism-based, Macaca fascicularis; design: time < 24 hrs, dose 3 mg/kg, route po; conditions: in vivo
Summary of the method: (§2)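 Single oral 3 mg/kg dose in mouse, SD rat, beagle dog and cynomolgus monkey. Total plasma exposure after the oral dose gave Cmax, Tmax, AUC0-inf and F. Values are means of two to three animals.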

[5] = Volume of distribution at steady state in Cynomolgus monkey at 0.2 mg/kg, iv and measured upto 24 hrs by LC-MS/MS analysis; assay type: ADME, organism-based, Macaca fascicularis; conditions: in vivo, read-out: Vdss
Summary of the method: (§3)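 Single-dose iv and oral PK in separate arms: mouse 1 mg/kg iv / 3 mg/kg po, SD rat 0.2/3, beagle 0.5/3, cynomolgus 0.2/3 mg/kg. Plasma parameters (Vss, Tmax, F) are means of two to three animals per species.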

KCNQ1/MINK = KCNQ1/MINK (Homo sapiens, UniProt P51787+Q8N4C8); experiment: Inhibition of KCNQ1/MINK (unknown origin) at 10 uM; assay type: toxicity
Summary of the method: (§4)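 Cardiac ion channel electrophysiology (functional EP) panel, with percent inhibition measured at 10 μM.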

[6] = Solubility of compound in FaSSIF; assay type: ADME
[7] = AUC (0 to infinity) in Beagle dog at 3 mg/kg, po and measured upto 24 hrs by LC-MS/MS analysis; assay type: ADME, organism-based, Canis lupus familiaris; design: time < 24 hrs, dose 3 mg/kg, route po; conditions: in vivo; summary of the method: as §2
[8] = target: Metabotropic glutamate receptor 3 (Rattus norvegicus, UniProt P31422); experiment: Positive allosteric modulator activity at rat mGlu3 in human HEK cells co-expressing […] assessed as increase in by thallium flux preincubated for 2.5 mins followed by gluatamate addition by thallium flux assay; assay type: cell-based
[9] = Cmax in Cynomolgus monkey at 3 mg/kg, po and measured upto 24 hrs by LC-MS/MS analysis; assay type: ADME, organism-based, Macaca fascicularis; design: dose 3 mg/kg, time < 24 hrs, route po; conditions: in vivo
Summary of the method: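 Single oral 3 mg/kg dose in mouse, SD rat, beagle and cyno. Cmax is the peak total plasma concentration. Values are means of two to three animals.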

[10] = Oral bioavailability in Sprague-Dawley rat at 3 mg/kg and measured upto 24 hrs by LC-MS/MS analysis; assay type: ADME, organism-based; conditions: in vivo; summary of the method: as §3
[11] = Solubility of compound in FaSSGF; assay type: ADME
Cav1.2 = Cav1.2 (Homo sapiens, UniProt Q13936); experiment: Inhibition of Cav1.2 (unknown origin) at 10 uM; assay type: toxicity; summary of the method: as §4
[12] = Elimination half life in Sprague-Dawley rat at 0.2 mg/kg, iv and measured upto 24 hrs by LC-MS/MS analysis; assay type: ADME, organism-based; conditions: in vivo, read-out: beta t1/2 (converted)
Summary of the method: (§5)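 Single intravenous doses: mouse 1 mg/kg, SD rat 0.2 mg/kg, beagle dog 0.5 mg/kg, cynomolgus monkey 0.2 mg/kg. Plasma clearance, Vss and elimination half-life came from the plasma profiles. Values are means of two to three animals.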

[13] = Brain to plasma permeability coefficient, Kp in CD-1 mouse plasma at 1 mg/kg,iv and measured upto 24 hrs by LC-MS/MS analysis; assay type: ADME, organism-based; summary of the method: as §1
[14] = AUC in Sprague-Dawley rat at 10 mg/kg, po administered as spray-dried dispersion formulation and measured after 24 hrs by LC-MS/MS analysis; assay type: ADME, organism-based; design: dose 10 mg/kg, time 24 hrs, route po; conditions: in vivo
Summary of the method: (§6)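 Rats were dosed orally at 3, 10 and 30 mg/kg with a spray-dried dispersion of the free base and HPMCP-HP55 polymer (25%/75%), in 30% Dexolve. Total plasma Cmax and AUC were measured, N = 3.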

[15] = Clearance in Beagle dog plasma at 0.5 mg/kg, iv and measured upto 24 hrs by LC-MS/MS analysis; assay type: ADME, organism-based, Canis lupus familiaris; summary of the method: as §5
[16] = target: Metabotropic glutamate receptor 5 (Rattus norvegicus, UniProt P31424); experiment: Positive allosteric modulator activity at rat mGlu5 in human HEK cells assessed as increase in calcium flux preincubated for 2.5 mins followed by gluatamate addition by Fluo-4 AM dye based calcium mobilization assay; assay type: cell-based
[17] = target: Aryl hydrocarbon receptor (Homo sapiens, UniProt P35869); experiment: Activation of human AhR
[18] = Clearance in Sprague-Dawley rat plasma at 0.2 mg/kg, iv and measured upto 24 hrs by LC-MS/MS analysis; assay type: ADME, organism-based; summary of the method: as §5
[19] = target: Aryl hydrocarbon receptor (Rattus norvegicus, UniProt P41738); experiment: Activation of rat AhR
Rattus norvegicus = experiment: Reversal of haloperidol-induced catalepsy Sprague-Dawley rat model at 0.3 to 30 mg/kg,po and measured upto 6 hrs; assay type: functional, organism-based; conditions: dose 0.3-30 mg/kg
Summary of the method: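 Time course in the haloperidol (1.5 mg/kg i.p.) catalepsy model in rats after a single 30 mg/kg oral dose, followed for up to 6 h. Satellite rats dosed in parallel gave plasma and CSF exposures.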

[20] = Protein binding in mouse plasma assessed as fraction unbound incubated for 4 hrs by equilibrium dialysis based LC/MS/MS analysis; assay type: ADME, cell-free
[21] = target: Metabotropic glutamate receptor 6 (Homo sapiens, UniProt O15303); experiment: Positive allosteric modulator activity at human mGlu6 in human HEK cells co-expressing […] assessed as increase in by thallium flux preincubated for 2.5 mins followed by gluatamate addition by thallium flux assay; assay type: cell-based
Cytochrome P450 3A4 = Cytochrome P450 3A4 (Homo sapiens, UniProt P08684); experiment: Inhibition of CYP3A4 in human liver microsomes using midazolam as substrate preincubated for 15 mins followed by NADPH addition and measured after 8 mins by LC/MS/MS analysis; assay type: ADME, Microsome
[22] = target: Amine oxidase [flavin-containing] B (Homo sapiens, UniProt P27338); experiment: Binding affinity to MAO-B (unknown origin)
[23] = Cmax in Sprague-Dawley rat at 30 mg/kg, po administered as spray-dried dispersion formulation and measured after 24 hrs by LC-MS/MS analysis; assay type: ADME, organism-based; design: time 24 hrs, dose 30 mg/kg, route po; conditions: in vivo; summary of the method: as §6
Nav1.5 = Nav1.5 (Homo sapiens, UniProt Q14524); experiment: Inhibition of Nav1.5 (unknown origin) at 10 uM; assay type: toxicity
Summary of the method: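 Eurofins Cardiac Profiler functional electrophysiology panel of potassium, calcium and sodium cardiac ion channels, including hERG. Compound tested at 10 μM, reported as percent inhibition.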

[24] = AUC in Sprague-Dawley rat at 30 mg/kg, po administered as spray-dried dispersion formulation and measured after 24 hrs by LC-MS/MS analysis; assay type: ADME, organism-based; design: dose 30 mg/kg, time 24 hrs, route po; conditions: in vivo; summary of the method: as §6
[25] = Volume of distribution at steady state in Sprague-Dawley rat at 0.2 mg/kg, iv and measured upto 24 hrs by LC-MS/MS analysis; assay type: ADME, organism-based; conditions: in vivo, read-out: Vdss; summary of the method: as §3

Cav1.2, sequence (Q13936 whole entry): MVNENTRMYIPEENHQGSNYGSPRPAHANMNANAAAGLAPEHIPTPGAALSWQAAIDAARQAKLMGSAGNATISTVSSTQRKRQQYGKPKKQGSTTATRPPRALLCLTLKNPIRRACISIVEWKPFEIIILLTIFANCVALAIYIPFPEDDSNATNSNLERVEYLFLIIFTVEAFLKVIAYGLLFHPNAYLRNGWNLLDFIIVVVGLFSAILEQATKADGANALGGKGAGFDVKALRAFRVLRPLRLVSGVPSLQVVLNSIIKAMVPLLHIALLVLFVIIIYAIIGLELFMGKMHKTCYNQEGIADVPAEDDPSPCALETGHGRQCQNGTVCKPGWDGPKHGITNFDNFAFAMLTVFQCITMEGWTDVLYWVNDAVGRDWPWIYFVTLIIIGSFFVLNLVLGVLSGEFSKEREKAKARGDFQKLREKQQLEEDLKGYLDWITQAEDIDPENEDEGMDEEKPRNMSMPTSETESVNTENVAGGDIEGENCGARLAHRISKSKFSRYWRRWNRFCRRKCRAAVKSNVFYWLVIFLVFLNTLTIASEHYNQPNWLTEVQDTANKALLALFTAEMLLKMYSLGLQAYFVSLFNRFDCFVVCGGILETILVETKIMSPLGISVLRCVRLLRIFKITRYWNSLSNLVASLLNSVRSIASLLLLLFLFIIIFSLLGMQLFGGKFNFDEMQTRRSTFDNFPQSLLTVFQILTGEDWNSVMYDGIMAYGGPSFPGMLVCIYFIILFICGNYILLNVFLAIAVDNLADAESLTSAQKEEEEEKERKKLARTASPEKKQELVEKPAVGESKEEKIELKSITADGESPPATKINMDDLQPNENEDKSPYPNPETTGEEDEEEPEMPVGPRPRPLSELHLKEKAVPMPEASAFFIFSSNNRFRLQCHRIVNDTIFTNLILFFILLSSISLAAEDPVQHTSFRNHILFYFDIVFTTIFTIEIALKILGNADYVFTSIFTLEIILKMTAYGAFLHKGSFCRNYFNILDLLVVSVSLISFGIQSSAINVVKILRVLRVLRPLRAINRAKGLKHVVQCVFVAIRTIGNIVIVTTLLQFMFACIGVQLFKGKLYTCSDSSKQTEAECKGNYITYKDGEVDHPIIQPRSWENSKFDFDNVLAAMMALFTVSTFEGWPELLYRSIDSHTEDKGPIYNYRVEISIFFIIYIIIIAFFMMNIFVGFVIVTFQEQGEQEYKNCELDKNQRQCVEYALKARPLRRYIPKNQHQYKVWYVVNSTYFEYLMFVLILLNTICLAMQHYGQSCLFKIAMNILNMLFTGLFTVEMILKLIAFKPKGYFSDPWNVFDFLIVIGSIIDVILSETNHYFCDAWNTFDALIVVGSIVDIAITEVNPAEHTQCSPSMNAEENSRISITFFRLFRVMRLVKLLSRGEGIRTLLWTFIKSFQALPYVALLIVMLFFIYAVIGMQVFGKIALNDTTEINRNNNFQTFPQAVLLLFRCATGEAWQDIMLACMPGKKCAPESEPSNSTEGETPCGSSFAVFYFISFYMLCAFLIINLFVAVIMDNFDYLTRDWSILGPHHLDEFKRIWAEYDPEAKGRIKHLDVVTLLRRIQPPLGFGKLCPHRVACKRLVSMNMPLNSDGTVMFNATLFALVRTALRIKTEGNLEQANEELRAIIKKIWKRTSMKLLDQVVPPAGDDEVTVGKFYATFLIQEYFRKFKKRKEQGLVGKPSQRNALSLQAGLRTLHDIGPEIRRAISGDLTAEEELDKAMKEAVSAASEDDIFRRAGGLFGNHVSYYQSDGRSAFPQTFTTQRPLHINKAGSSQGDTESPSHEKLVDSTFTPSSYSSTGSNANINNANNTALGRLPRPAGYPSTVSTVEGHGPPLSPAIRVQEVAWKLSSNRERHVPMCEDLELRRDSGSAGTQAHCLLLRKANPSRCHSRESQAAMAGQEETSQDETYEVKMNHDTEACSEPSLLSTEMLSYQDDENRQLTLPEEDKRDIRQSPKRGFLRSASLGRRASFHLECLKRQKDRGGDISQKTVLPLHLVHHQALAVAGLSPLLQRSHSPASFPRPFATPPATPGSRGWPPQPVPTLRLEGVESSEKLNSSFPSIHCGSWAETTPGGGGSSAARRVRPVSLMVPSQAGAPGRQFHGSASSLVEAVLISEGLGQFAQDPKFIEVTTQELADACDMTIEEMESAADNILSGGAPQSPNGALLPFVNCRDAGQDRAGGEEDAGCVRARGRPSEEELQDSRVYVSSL
Metabotropic glutamate receptor 5, sequence (P31424 whole entry): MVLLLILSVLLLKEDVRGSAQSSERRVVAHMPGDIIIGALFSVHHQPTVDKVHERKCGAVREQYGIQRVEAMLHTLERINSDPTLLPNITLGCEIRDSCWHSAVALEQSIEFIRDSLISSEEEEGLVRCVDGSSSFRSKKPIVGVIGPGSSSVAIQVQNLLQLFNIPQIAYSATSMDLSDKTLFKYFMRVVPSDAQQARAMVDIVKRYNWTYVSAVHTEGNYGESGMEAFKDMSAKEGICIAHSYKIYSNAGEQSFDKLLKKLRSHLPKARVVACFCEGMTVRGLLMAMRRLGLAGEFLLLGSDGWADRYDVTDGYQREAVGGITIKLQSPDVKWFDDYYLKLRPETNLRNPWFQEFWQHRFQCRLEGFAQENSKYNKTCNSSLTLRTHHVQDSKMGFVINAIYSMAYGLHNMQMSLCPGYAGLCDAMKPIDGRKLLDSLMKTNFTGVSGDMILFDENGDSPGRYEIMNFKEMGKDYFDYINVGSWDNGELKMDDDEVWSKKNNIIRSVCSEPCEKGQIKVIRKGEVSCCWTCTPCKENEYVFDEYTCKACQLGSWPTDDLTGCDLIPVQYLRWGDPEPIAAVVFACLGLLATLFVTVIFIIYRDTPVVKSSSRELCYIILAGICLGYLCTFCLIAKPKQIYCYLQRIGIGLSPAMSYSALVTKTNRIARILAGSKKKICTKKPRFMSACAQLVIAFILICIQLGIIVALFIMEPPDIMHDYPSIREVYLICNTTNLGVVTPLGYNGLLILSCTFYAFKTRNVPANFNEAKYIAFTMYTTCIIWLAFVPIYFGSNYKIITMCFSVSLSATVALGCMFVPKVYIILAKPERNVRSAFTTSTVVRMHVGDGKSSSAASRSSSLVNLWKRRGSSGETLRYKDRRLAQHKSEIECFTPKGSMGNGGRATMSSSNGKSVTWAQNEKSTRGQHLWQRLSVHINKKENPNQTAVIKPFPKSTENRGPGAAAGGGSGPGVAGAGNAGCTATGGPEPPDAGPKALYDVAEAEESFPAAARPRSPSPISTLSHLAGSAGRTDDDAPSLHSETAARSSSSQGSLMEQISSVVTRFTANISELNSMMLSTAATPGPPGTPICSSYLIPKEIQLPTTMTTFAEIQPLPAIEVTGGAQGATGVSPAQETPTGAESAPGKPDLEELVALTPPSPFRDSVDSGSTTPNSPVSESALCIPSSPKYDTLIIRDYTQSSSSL
Aryl hydrocarbon receptor (Rattus norvegicus, UniProt P41738), sequence (P41738 whole entry): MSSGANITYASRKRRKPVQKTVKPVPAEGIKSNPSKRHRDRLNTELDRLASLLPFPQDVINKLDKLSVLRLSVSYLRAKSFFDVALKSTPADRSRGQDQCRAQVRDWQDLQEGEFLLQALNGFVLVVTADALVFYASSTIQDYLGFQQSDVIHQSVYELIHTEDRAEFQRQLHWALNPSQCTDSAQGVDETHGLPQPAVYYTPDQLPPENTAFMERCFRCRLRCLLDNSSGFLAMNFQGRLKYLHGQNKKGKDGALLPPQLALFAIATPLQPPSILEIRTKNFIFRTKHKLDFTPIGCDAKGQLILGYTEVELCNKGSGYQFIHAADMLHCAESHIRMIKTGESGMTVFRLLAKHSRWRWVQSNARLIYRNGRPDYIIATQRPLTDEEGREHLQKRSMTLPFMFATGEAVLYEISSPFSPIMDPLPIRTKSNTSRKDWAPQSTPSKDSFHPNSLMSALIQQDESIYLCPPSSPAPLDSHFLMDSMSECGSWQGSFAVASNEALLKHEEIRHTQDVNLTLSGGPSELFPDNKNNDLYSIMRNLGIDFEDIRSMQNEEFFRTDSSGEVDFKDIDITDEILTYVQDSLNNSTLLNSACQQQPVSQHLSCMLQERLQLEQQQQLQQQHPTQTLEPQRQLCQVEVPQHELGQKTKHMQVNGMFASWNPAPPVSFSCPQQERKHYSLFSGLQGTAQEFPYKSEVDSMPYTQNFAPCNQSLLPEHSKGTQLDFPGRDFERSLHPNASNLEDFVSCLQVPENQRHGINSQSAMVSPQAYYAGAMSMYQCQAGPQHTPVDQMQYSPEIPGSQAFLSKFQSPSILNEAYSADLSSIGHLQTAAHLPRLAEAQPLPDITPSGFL
Aryl hydrocarbon receptor (Homo sapiens, UniProt P35869), sequence (P35869 whole entry): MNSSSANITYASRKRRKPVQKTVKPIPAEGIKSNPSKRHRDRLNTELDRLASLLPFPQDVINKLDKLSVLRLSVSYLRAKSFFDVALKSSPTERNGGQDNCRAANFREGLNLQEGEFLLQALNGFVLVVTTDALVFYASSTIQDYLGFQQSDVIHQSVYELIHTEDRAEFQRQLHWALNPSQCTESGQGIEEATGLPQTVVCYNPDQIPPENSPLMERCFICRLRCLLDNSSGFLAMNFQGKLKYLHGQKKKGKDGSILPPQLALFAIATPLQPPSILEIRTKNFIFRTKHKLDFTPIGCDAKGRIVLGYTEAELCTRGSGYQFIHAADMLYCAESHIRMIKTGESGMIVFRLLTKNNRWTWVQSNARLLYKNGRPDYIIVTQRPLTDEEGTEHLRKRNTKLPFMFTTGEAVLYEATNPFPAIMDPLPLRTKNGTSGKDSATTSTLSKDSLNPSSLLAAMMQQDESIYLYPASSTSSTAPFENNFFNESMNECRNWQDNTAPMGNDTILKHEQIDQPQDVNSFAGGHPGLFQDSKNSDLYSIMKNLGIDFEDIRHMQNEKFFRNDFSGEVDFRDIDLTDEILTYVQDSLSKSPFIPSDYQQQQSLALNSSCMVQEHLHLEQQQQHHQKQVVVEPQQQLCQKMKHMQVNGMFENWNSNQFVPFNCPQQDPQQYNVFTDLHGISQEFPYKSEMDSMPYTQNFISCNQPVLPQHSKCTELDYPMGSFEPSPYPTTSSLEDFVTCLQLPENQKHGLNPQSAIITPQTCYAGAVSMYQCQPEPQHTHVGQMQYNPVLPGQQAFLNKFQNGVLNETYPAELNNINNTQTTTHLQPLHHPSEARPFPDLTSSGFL

FC(F)(F)c1nccc2cc(Nc3n[nH]c4ncccc34)ccc12
Kp at 1 h [1]: 1.24 | Kp uu at 24 h [2]: 0.16 | EC50 [3]: > 10 µM | AUC(0-inf) [4]: 2.81 µM·h | Vd [5]: 3.2 L/kg | inhibition at 10 µM (KCNQ1/MINK): < 50% | solubility [6]: < 5 µg/mL | AUC(0-inf) [7]: 1.82 µM·h | EC50 [8]: > 10 µM | Cmax [9]: 0.26 µM | bioavailability [10]: 100% | solubility [11]: 9 µg/mL (≈ 27.3 µM) | inhibition at 10 µM (Cav1.2): < 50% | half-life [12]: 1.05 h | Kp at 24 h [13]: 0.78 | AUC at 24 h [14]: 23.7 µM·h | clearance [15]: 31.6 mL/min/kg | EC50 [16]: > 10 µM | Activity [17]: Not Active | clearance [18]: 37.7 mL/min/kg | Activity [19]: Not Active | Activity (Rattus norvegicus): Active | fraction unbound at 4 h [20]: 0.015 | EC50 [21]: > 10 µM | IC50 (Cytochrome P450 3A4): > 30 µM | EC50 [22]: > 30 µM | Cmax [23]: 6.05 µM | inhibition at 10 µM (Nav1.5): < 50% | AUC at 24 h [24]: 83.9 µM·h | Vd [25]: 3 L/kg
